Legend:
[1] = Volume of distribution at steady state in patient with bacterial infection at 1 gm, iv administered at 30 mins regimen for 24 hrs by LC/MS/MS analysis; details: human, in vivo, read-out: Vdss
[2] = Tmax in patient with bacterial infection at 1 gm[…], sc administered at 30 mins regimen for 24 hrs by LC/MS/MS analysis; format: ADME, organism-based; details: human, in vivo
Outline: (§1)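 Six infected patients received ertapenem 1 g once daily, infused over 30 min: first i.v. via a central vein, then s.c. into the anterior thigh for one day. Arterial plasma was sampled over 24 h at steady state (i.v. on days 4–7). Plasma was stabilized 1:1 at pH 6.5 and assayed by LC-MS/MS. Total concentrations were fitted with compartmental models (1/y weighting), giving Cmax, tmax, t1/2, AUC0-24, CL and Vss as mean ± SD.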

[3] = Half life in patient with bacterial infection at […], sc administered at 30 mins regimen for 24 hrs by LC/MS/MS analysis; format: ADME, organism-based; details: human, in vivo
Outline: as §1

[4] = fT>MIC […] Escherichia coli-infected kinetic model; format: functional
Homo sapiens = assay: Ratio of AUC (0 to 24 hrs) in sc dosed patient with bacterial infection to AUC (0 to 24 hrs) in iv dosed patient with bacterial infection; format: ADME, organism-based; details: in vivo
Outline: as §1

[5] = Cmax in patient with bacterial infection at 1 gm[…], sc administered at 30 mins regimen for 24 hrs by LC/MS/MS analysis; format: ADME, organism-based; set-up: route subcutaneous; details: human, in vivo
Outline: as §1

[6] = Tmax in patient with bacterial infection at 1 gm[…], iv administered at 30 mins regimen for 24 hrs by LC/MS/MS analysis; format: ADME, organism-based; details: human, in vivo
Outline: as §1

[7] = fT>MIC methicillin-resistant Staphylococcus aureus-infected kinetic model; format: functional
[8] = fT>MIC […] Klebsiella pneumoniae-infected kinetic model; format: functional
[9] = Cmax in patient with bacterial infection at 1 gm[…], iv administered at 30 mins regimen for 24 hrs by LC/MS/MS analysis; format: ADME, organism-based; set-up: route intravenous; details: human, in vivo
Outline: as §1

[10] = fT>MIC […]-infected kinetic model; format: functional
[11] = Half life in patient with bacterial infection at […], iv administered at 30 mins regimen for 24 hrs by LC/MS/MS analysis; format: ADME, organism-based; details: human, in vivo
Outline: as §1

[12] = Clearance in patient with bacterial infection at 1 gm[…], iv administered at 30 mins regimen for 24 hrs by LC/MS/MS analysis; format: ADME, organism-based; details: human, in vivo
Outline: as §1

C[C@@H](O)[C@H]1C(=O)N2C(C(=O)O)=C(S[C@@H]3CN[C@H](C(=O)Nc4cccc(C(=O)O)c4)C3)[C@H](C)[C@H]12 [ERTAPENEM]
Vd [1]: 16.1 L | Tmax [2]: 2.7 h | half-life [3]: 5.4 h | fT>MIC [4]: 30% | Ratio AUC (Homo sapiens): 0.99 | Cmax [5]: 43 µg/mL | Tmax [6]: 0.5 h | fT>MIC [7]: 30% | fT>MIC [8]: 30% | Cmax [9]: 115 µg/mL | fT>MIC [10]: 30% | half-life [11]: 3.9 h | clearance [12]: 63.3 mL/min

Reference: ChEMBL document CHEMBL1240363, “Pharmacokinetics of ertapenem following intravenous and subcutaneous infusions in patients” (Antimicrob Agents Chemother, 2010)
